# Source: PubChem (several laboratories)
# HSF1 inh = HSF1 inhibitors in luciferase reporter cells, primary screen, cell-based, NIH3T3, luminescence; activity change, negative = inhibition, % at 7.5 µM (by protocol); NIH3T3-HGL HSE-luciferase, MG132-induced, luminescence 8 h; hits give low values; AID 2098, 2009; 0.77% of 300,000 active;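 active = more than half of replicate wells show activity change below -50%, luminescence cut by over half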;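 note: luciferase reports HSF-1 transcriptional activity via heat shock element; 0% = median of DMSO wells and -100% = zero luminescence signal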
# L major viab = Leishmania major promastigote growth inhibition, primary screen. Leishmania major promastigotes, resazurin fluorescence viability. inhibition, % at 10 µM. 9% of 200,000 active. AID 1063, 2008; in the data active = inhibition above about 50%;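 note: promastigotes grown with compound for 44 hours at 28 °C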
# T cruzi repl = inhibitors of intracellular T. cruzi growth, primary screen, luminescence, NIH3T3 host cells | T. cruzi beta-gal in NIH3T3, 90 h | inhibition, % (concentration not given with the values) | 1.4% of 300,000 active;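 active = mean inhibition across valid replicates above about 55%, limit read from the data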;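 note: signal also drops with host cell toxicity which is not excluded here; 0% = plate median of DMSO wells and 100% = zero luminescence signal; higher percent means less beta-gal luminescence so fewer parasites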
#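 System: NIH/3T3 fibroblasts plus reporter T. cruzi. Medium: DMEM plus 2% FBS. Probe or stimulus: 5000 reporter trypomastigotes per well. Compound: single 50 nL compound addition per well in DMSO. Incubation: co-culture of at least 90 h after 3 h attachment. Detection: GalScreen β-gal luminescence, detergent lysis, 60 min. Evaluation: parasite load inhibition, %.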
# Hsp70 act = Hsp70 transcriptional activators, primary screen, cell-based, HeLa, Hsp70 promoter luciferase, luminescence, 10 µM. HeLa Hsp70 promoter luciferase reporter; scaled: vehicle 0, proteasome-inhibitor control 100%. activation, % at 10 µM. 0.04% of 200,000 active. AID 1203, 2008;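 active = activation above the mean across all tested compounds plus 3 SD, cutoff set per campaign, cut at about 5.5% in these data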;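 note: 100% = MG132 at 30 µM as the positive control and 0% = DMSO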
# HSF1 activator = HSF-1 activators, primary screen, NIH3T3-HGL cells, MG132 stress, luminescence, single point; NIH3T3-HGL HSF-1 luciferase reporter, 8 h; 100% = twice DMSO control signal; activation, % at 9 µM; 1.7% of 300,000 active; AID 504408, 2011;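 active = mean replicate activation of at least 50% with a set share of replicates each reaching 50%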;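 note: 0% = median of the neutral control wells and 100% = twice that signal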
# The depositor's hits bear a star; ? = inconclusive; . = no result given. Shown is part of a subset that was picked to be rich in hits.
SMILES,HSF1 inh,L major viab,T cruzi repl,Hsp70 act,HSF1 activator
COc1cccc(-c2nnc(SCc3nc4ccccc4s3)n2C)c1,23,-2,18,0,64*
COc1ccccc1-c1cc(C(F)(F)F)nc(S(=O)(=O)CCCC(=O)N2CCOCC2)n1,?,100*,-16,0,-60
CC1Cc2ccccc2N1C(=O)/C=C/c1cccc(F)c1 (configuration not stated),37,-5,-9,0,70*
CCOc1ccc2nc(-c3ccccc3)[nH]c2c1,21,31,6,0,29
Cn1c(=O)c2ccccc2n(Cc2ccccc2Cl)c1=O,-46,.,-3,.,-58
CSc1ccc(OC2CCN(Cc3ccccc3)CC2)cc1,11,94*,16,0,9
COc1cccc(NC(=O)C(=O)NCCC2CCCCN2S(=O)(=O)c2ccccc2)c1 (configuration not stated),20,.,7,.,32
COc1cc(/C=C/c2noc(-c3ccccc3O)n2)ccc1OC(C)=O,15,.,-23,.,54*
COc1cccc(CSc2nnc(-c3ccncc3)n2N)c1,0,.,-3,.,-1
O=C(Cn1ccc([N+](=O)[O-])n1)NCc1ccccc1,-2,.,-11,.,9
Cc1ccc(C)c(Cn2c3ccccc3c3cnn(CC(=O)NCCCN4CCCCC4)c(=O)c32)c1,2,.,42,.,0
S=C(NCC1CCCO1)NC1CCCC1 (configuration not stated),0,3,-20,0,-17
COC(=O)c1ccc(Cn2nnc3c(=O)[nH]c(C4CCN(S(=O)(=O)c5ccc(F)cc5)CC4)nc32)cc1,-44,.,35,.,-58
CC(=O)Nc1ccc(NC(=O)c2ccc(Cn3cc(Cl)cn3)cc2)cc1,.,-6,-3,0,.
CCc1ccc(-c2cn3c(n2)SCC3)cc1,20,9,-1,0,51*
COc1ccc(N2CCN(CCCNC(=O)C3CCC(CNc4nc(=S)[nH]c5ccccc45)CC3)CC2)cc1 (configuration not stated),2,86*,20,0,-2
CCN(CC)CCOC(=O)C1c2ccccc2Oc2ccccc21,-11,0,-19,0,-8
Cc1ccc(S(=O)(=O)N2CC=C(C(=O)NC3CC3)CC2)cc1,-3,.,2,.,23
CCOc1ccc(-n2c(=O)c3sccc3n(Cc3cccc([N+](=O)[O-])c3)c2=O)cc1,-3,-1,-3,0,-2
O=C(N/N=C\CCc1ccccc1)c1ccco1,2,-3,-22,0,15
O=C(Nc1ccc(C(=O)OC[C@@H]2CCCN3CCCC[C@H]23)cc1)c1cccc(Br)c1,-7,68*,41,0,12
CC(C)(C)c1ccc(OCc2nc(-c3ccccn3)no2)c(Br)c1,7,21,30,0,4
CCOC(=O)CNC(=S)N(CCCN1CCCCCC1)Cc1cccs1,2,73*,16,0,35
CCOc1ccc(NC(=O)CCCN2C(=S)NC(C)(C)CC2C)cc1 (configuration not stated),-10,59*,6,0,-19
Cc1cc(C)c(S(=O)(=O)c2ccccc2C)c(N(C)C)n1,-7,-1,-10,0,4
SMILES,HSF1 inh,L major viab,T cruzi repl,Hsp70 act,HSF1 activator
O=C(CN1CCN(Cc2ccccc2)CC1)N/N=C\C=C/c1ccco1,-69*,-1,-46,0,-76
CC(CN1CCOCC1)OC(=O)C(C)(c1ccccc1)c1ccccc1 (configuration not stated),-3,55*,10,-1,-24
OC1(c2cccc(F)c2)CCN(Cc2ccncc2)CC1,-2,94*,-21,0,-4
CCOc1ccc(C(=O)C(C)OC(=O)Cn2c(C)csc2=O)cc1 (configuration not stated),6,.,-2,.,10
O=[N+]([O-])c1ccc(NCc2ccc(Cl)cc2)nc1,25,.,-4,.,40
CC(=O)c1cnc2nc(SCc3ccc(Cl)cc3)nn2c1C,9,.,11,.,23
COC(=O)c1c(C)[nH]c(C(=O)CSc2ccc(Cl)cc2)c1C,55,5,22,0,91*
Cc1cc(=O)cc(C)n1-c1ccc(F)cc1F,-6,-9,-10,0,-13
Cc1cc(C)c(S(=O)(=O)N2CCCC(C(=O)NCCC3=CCCCC3)C2)c(C)c1 (configuration not stated),27,-4,11,-1,60*
CCCn1cc(CN2CCCC(C(=O)c3cccc(OC(C)C)c3)C2)c(C)n1 (configuration not stated),7,74*,?,-1,-10
Cc1cccc(-n2ncc3c(N(C)Cc4ccccc4)ncnc32)c1,45,.,5,.,61*
CC(=O)c1cccc(N(CC(=O)Nc2ccc(F)cc2F)S(C)(=O)=O)c1,10,-5,-4,0,55*
CCOC(=O)CSc1nc2c(sc3ccccc32)c(=O)n1CCCN1CCOCC1,10,100*,17,0,26
O=C(N=Nc1c(O)[nH]c2ccc(Cl)cc12)c1cc(-c2cccs2)nc2ccccc12,-32,52*,22,0,-30
COc1ccc(/C=N/NC(=O)c2c(C)n(C)c3ccc(OC)cc23)c(OC)c1,5,8,-14,0,5
CCOC(=O)c1cc(S(=O)(=O)Nc2ccc(OC)cc2OC)cn1C,9,.,8,.,13
C[n+]1cccc(/C=N/NC(=O)CC23CC4CC(CC(C4)C2)C3)c1,-7,.,-13,.,-5
C=C(C)C(=O)OCC(=O)NCc1ccccc1,5,-5,3,0,-3
COc1ccc(Br)cc1S(=O)(=O)n1ccnc1,-1,63*,0,0,5
Cc1cccc(OCC(=O)NCC(=O)N/N=C/c2cc(Br)ccc2OCc2ccccc2)c1,10,92*,23,0,16
CCC(NC(=S)NC1CCCCC1)c1ccc(C(C)C)cc1 (configuration not stated),5,.,38,.,13
CC(C)C[C@H](NC(=O)N1c2ccccc2NC(=O)[C@@H]1C(C)C)C(=O)N[C@@H](Cc1ccccc1)C(=O)O,-6,.,-17,.,-9
O=C(Nc1ccc2c(c1)N(Cc1ccccc1)C(=O)c1ccccc1S2)NC1CC1,1,92*,9,0,10
CC1CCCN(C(=S)Nc2ccc(Nc3ccccc3)cc2)C1 (configuration not stated),61,16,2,0,93*
O=C(OCC(=O)N1CCOCC1)c1ccc(Br)cc1,9,.,3,.,8
CCOc1ccccc1NC(=O)CN1C(=O)CSC(C)C1=O (configuration not stated),4,2,-10,0,-8
COc1ccccc1NC(=O)C(=O)N/N=C/c1cccs1,1,55*,-2,0,24
CC(=O)C1=C(C)N2CCN=C2S1,-8,.,3,.,27
